The text below walks through data of PMC9401565 (Clinical Cancer Research, 2021).

Like-named read-outs stand apart in the source and are kept apart here.

The subject of data set [1] is BCR pathway in DoHH-2 cells. Briefly: BCR downstream signaling in IgM-stimulated cells, Western blot. Format: cell-based. Particulars: IgM-stimulated DoHH-2. On the technique in general: A western blot detects proteins with antibodies after separation by electrophoresis.
The subject of another data set is REC-BTK^wt (REC-1) cells. As to the kind of experiment: CellTiter-Glo viability assay. Format: cell-based. Particulars: Homo sapiens, Rec1, 72 h. In general terms: ATP-based viability assays read luminescence as a measure of living cells.
For the next data set, the system named is REC-BTK^KO cells. Briefly: CellTiter-Glo viability assay. Format: cell-based.
Data set [2] relates to 10 parental B-NHL cell lines. As to the kind of experiment: CellTiter-Glo viability assay, mean over cell line panel. Format: cell-based. The note with it: 72 h, read-out: mean GI50.
In a further data set the test system is MCL cell lines. Briefly: CellTiter-Glo viability assay, mean over MCL cell lines. Particulars: 72 h, read-out: mean GI50. Format: cell-based.
For data set [3], the target named is T1, BTK (Homo sapiens, UniProt Q06187). As to the kind of experiment: KINOMEscan quantitative binding assay.
T1 sequence (Q06187 whole entry): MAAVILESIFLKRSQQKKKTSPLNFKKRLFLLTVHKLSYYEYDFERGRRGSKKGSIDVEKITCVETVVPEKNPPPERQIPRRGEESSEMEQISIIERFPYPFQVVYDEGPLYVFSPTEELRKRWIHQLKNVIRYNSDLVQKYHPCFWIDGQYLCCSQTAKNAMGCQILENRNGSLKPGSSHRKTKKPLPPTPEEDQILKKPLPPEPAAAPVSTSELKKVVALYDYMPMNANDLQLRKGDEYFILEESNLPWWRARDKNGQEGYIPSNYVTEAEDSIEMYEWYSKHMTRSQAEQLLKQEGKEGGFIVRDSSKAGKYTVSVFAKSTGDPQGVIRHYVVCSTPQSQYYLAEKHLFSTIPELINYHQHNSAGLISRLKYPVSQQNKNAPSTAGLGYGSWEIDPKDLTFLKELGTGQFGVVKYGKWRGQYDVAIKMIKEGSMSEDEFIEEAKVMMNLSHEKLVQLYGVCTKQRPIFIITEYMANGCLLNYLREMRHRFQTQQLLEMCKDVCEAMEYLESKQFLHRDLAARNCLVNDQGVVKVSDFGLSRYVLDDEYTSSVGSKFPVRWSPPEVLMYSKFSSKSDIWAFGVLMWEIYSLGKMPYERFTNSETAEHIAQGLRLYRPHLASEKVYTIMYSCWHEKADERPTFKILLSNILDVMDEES
The target of another data set is T2, TXK (Homo sapiens, UniProt P42681).
T2 sequence (P42681 1-527): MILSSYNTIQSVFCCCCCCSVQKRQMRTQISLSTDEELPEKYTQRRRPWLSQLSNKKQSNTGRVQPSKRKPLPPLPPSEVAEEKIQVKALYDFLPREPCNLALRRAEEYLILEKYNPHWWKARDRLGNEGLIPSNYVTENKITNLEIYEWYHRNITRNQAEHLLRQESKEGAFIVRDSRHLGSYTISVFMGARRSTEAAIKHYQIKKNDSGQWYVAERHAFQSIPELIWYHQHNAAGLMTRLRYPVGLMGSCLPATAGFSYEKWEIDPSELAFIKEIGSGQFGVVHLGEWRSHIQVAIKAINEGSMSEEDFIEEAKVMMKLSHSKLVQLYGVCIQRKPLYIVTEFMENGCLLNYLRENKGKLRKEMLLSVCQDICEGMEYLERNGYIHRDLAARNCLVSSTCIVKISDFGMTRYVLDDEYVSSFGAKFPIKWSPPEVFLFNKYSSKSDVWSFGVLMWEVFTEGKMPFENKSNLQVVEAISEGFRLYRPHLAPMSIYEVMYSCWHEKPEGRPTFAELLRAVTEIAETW
Briefly: KINOMEscan quantitative binding assay.

The target of a further data set is JAK3 (Homo sapiens, UniProt P52333). As to the kind of experiment: KINOMEscan quantitative binding assay.
JAK3, sequence (P52333 781-1124 limits assumed): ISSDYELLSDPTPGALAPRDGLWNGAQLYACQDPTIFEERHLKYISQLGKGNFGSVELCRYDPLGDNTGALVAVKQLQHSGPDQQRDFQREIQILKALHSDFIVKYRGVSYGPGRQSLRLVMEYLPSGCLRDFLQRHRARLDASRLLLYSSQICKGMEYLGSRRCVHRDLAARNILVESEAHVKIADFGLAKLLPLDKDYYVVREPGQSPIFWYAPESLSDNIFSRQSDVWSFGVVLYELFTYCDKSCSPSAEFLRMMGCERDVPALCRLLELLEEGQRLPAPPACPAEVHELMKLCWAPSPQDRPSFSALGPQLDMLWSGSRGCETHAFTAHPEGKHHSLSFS
The next data set has as its target BTK^wt (Homo sapiens, UniProt Q06187). As to the kind of experiment: BTK kinase activity assay, 33P-ATP filtration. Format: biochemical.
For a further data set, the target named is BTK^C481S (Homo sapiens, UniProt Q06187, C481S). As to the kind of experiment: BTK kinase activity assay, 33P-ATP filtration. Format: biochemical. The note with it: BTK^C481S vs BTK^wt.
BTK^C481S, sequence (Q06187 whole entry C481S): as the sequence (Q06187 whole entry) above, with C481S counted along it
In the next data set the test system is REC-BTK^C481S cells. As to the kind of experiment: CellTiter-Glo viability assay. The note with it: REC-1–BTK^C481S. Format: cell-based.
For a further data set, the system named is MINO MCL xenograft. As to the kind of experiment: MINO MCL xenograft model, tumor growth inhibition. Format: in vivo, nude mice. Particulars: orally, twice a day, 16-day treatment.
Data set [4] has as its system BTK and AKT phosphorylation. As to the kind of experiment: MINO xenograft, intratumor BCR-related kinases by Western blot. Format: in vivo, nude mice. The note with it: single oral gavage 50 mg/kg. The method in brief:
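Nude mice aged 6–7 weeks were implanted subcutaneously with 5 × 10^6 MINO cells. Dosing was oral once tumors reached 100–200 mm3. Tumor protein extracts were immunoblotted for BCR-related kinases. Densitometry was normalized to GAPDH or tubulin and referred to the control sample.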

Data set [5] has as its system REC-1^GFP+LUC+ MCL xenograft. As to the kind of experiment: REC-1 xenograft model, tumor growth inhibition. Particulars: 25 mg/kg, every day, 17-day dosing. Format: in vivo, CB17-SCID mice. The method in brief:
(§1)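 CB17-SCID mice were inoculated subcutaneously with […] REC-1GFP+Luc+ or UPN-IbruR cells. Tumor growth and vital parameters were monitored. Mice received oral test compound at 25 mg/kg daily or vehicle for 17 days. Endpoint tumor burden was read by bioluminescence for REC-1 and by caliper for UPN-IbruR. TGI was calculated versus vehicle.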

A further data set relates to UPN-IbruR MCL xenograft. As to the kind of experiment: UPN-IbruR xenograft model, tumor growth. The note with it: 25 mg/kg, every day, 17 days. Format: in vivo, CB17-SCID mice. The gist of the method: as §1
The next data set relates to CLL. Briefly: Phase I trial NCT03671590, clinical outcome of 6 patients with CLL. Format: in vivo, human. The gist of the method: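 Relapsed/refractory CLL patients in trial NCT03671590 took oral test compound once daily (200, 300 or 400 mg) until progression or intolerable toxicity. ALC was recorded on day 1. CLL cell percentage was derived from ALC against the upper normal limit. Best tumor reduction was assessed at C3D1 and graded as partial response or stable disease.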

Data set [6] concerns the target T1, BTK. Briefly: BTK occupancy in patient PBMC lysates. Particulars: 6 patients with CLL, 4 hours after treatment. Format: in vivo.
Data set [7] in a line: PK analysis, TG-1701 plasma concentrations. Format: in vivo, human. Particulars: patients, from 100 to 300 mg.
In a further data set the test system is p-BTK, MYC, YES1. Briefly: Immunoblot of p-BTK, Ikaros, MYC and YES1 in PBMC lysates of patients with CLL. Format: in vivo, human. The note with it: early-responder patients, 4 hours posttreatment.
Another data set has as its system phosphopeptides in PBMC. Format: in vivo, human. The note with it: early-responder patients, 4-hour postdose.
For another data set, the system named is CLL, MCL, WM. The note with it: cited from earlier work; for preliminary overall response rate (ORR): 200 mg daily monotherapy, median follow-up 7 months ref 17.

BTK^wt, sequence (Q06187 whole entry): as the sequence (Q06187 whole entry) above

In general, GI50 refers to the concentration that inhibits growth by half. `C=CC(=O)N1CCC[C@@H](n2nc(-c3ccc(Oc4ccccc4)cc3)c3c(N)ncnc32)C1` [ibrutinib, reference compound]: in data set [1], the “concentration of maximal effects on BCR downstream signaling” value worked out at 10 nmol/L. The figures for the GI50 (in the data set with REC-BTK^wt (REC-1) cells; in data set [2]; in the data set with MCL cell lines) were 5.82 µM, 14.1 µM and 10.8 µM, respectively. Also, the “sensitivity of REC-BTK^KO cells” value in the data set on REC-BTK^KO cells was “refractory”.

The Kd is the constant that tells how readily two partners part at equilibrium. For orientation: EC50 means the concentration that produces a half-maximal response. By TGI is commonly meant how far tumour growth fell short of that in controls. A low value points to little slowing of growth. With `CC#CC(=O)N1CC[C@@H](n2cc(-c3ccc(Oc4c(F)cccc4F)cc3)c3c(N)n[nH]c(=O)c32)C1` [TG-1701], binding at BTK [3] was characterised by a dissociation constant (Kd) of 0.003 µM. Besides, the figures for the “Kd fold higher than that of ibrutinib” value at TXK and at JAK3 were 68 fold and more than 94 fold, respectively. The same molecule yielded an EC50 on BTK^wt of 0.0067 µM. Further, the “fold decrease in inhibitory kinase activity” value at BTK^C481S was found to be 54.8 fold. Also, the “concentration of maximal effects on BCR downstream signaling” value in data set [1] turned out to be 100 nmol/L. Also, the GI50 in the data set with REC-BTK^wt (REC-1) cells is 3.83 µM; in [2], 6.4 µM; in the data set with MCL cell lines, 4.3 µM. Also, the “fold less sensitive compared with parental REC-1 cells” value in the data set with REC-BTK^C481S cells was 2.8 fold. For the same molecule, the “sensitivity of REC-BTK^KO cells” value in the data set on REC-BTK^KO cells is recorded as “refractory”. Besides, the TGI in the data set on MINO MCL xenograft (25 mg/kg) turned out to be 56%; in the data set on MINO MCL xenograft (50 mg/kg), 72%; with MINO MCL xenograft (100 mg/kg) it was 78%. For the same molecule, the “duration of BTK and AKT dephosphorylation in tumor” value in data set [4] is given as “at least 24 hours”. In addition, the “earliest time of AKT dephosphorylation in tumor” value in data set [4] worked out at 4 h. In addition, the “earliest time of BTK dephosphorylation in tumor” value in data set [4] was 2 h. In addition, the “tumor TGI versus vehicle” value in [5] is given as 53%. The “sensitivity of UPN-IbruR tumors” value in the data set on UPN-IbruR MCL xenograft was “almost insensitive”. Moreover, the “Clinical outcome (% reduction)” value was determined as 87% in the data set on CLL (patient AII-0011, 400–300 mg daily); 38% in the data set with CLL (patient AIJ-0001, 200 mg daily); 56% with CLL (patient AIJ-0005, 300 mg daily); 86% in the data set with CLL (patient AIJ-0015, 400 mg daily). For the same molecule, the Clinical outcome with CLL (patient AIJ-0005, 300 mg daily) is recorded as “SD-PR”; in the data set on CLL (patient AIK-0003, 200 mg daily), “SD (lymphocytosis)”. For the same molecule, the BTK occupancy result at BTK [6] is on record as “Near-complete BTK occupancy”. Moreover, the “dose dependence of Cmax and AUC0–8 hours” value in data set [7] is listed as “approximately dose-proportional increases”. Moreover, in the data set with p-BTK, MYC, YES1, the “downregulation of MYC protein” value worked out at 48%. Further, the “downregulation of p-BTK protein” value in the data set with p-BTK, MYC, YES1 was determined as 70%. For the same molecule, the “increase of YES1 levels” value with p-BTK, MYC, YES1 was approximately 5 fold. The “phosphorylation of Ikaros p-Ser442/445 upon treatment” value in the data set on phosphopeptides in PBMC is “totally dephosphorylated”. The “preliminary overall response rate (ORR)” value is on record as 95% with CLL, MCL, WM (CLL); 50% in the data set with CLL, MCL, WM (MCL); 95% in the data set on CLL, MCL, WM (WM). The “complete responses (CR)” value in the data set with CLL, MCL, WM (TG-1701 monotherapy ref 17) is “No complete responses (CR) are confirmed”.
